Results published in ChEMBL document CHEMBL1122765, “Cyclic melanotropins. 5. Importance of the C-terminal tripeptide (Lys-Pro-Val)” (1984).
Bridge positions count the residues as written; N and C are the ends. Peptide text beside a SMILES is read from it.

Columns and labels:
Lithobates pipiens = assay: Ability to stimulate melanosome dispersion in vitro in the frog skin activity measured relative to alpha-MSH; type: functional
How it was run: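 Rana pipiens skin in vitro; melanosome dispersion read as skin darkening. Test solutions made by serial dilution from a 10⁻⁴ M stock. n = 6 or more skins per point, mean ± SE. Potency relative to α-MSH derived from parallel dose–response curves over the linear portion.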

Anolis carolinensis = assay: Ability to stimulate melanosome dispersion in vitro in the lizard skin activity measured relative to alpha-MSH; type: functional
How it was run: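 Anolis carolinensis skin in vitro; melanosome dispersion read as skin darkening. Test solutions serially diluted from a 10⁻⁴ M stock. n = 6 skins per point, mean ± SE. Relative potency versus α-MSH taken from parallel dose–response curves over the linear range.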

Mus musculus = species on record: Mus musculus; assay: Adenylate cyclase activity in vitro in the membrane fraction from S-91 mouse melanoma tumors activity measured relative to alpha-MSH; type: functional, cell membranes
How it was run: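 Particulate membrane fraction from S-91 (Cloudman) melanoma tumors grown in […] mice. Adenylate cyclase measured as conversion of [α-³²P]ATP to [³²P]cAMP, with cAMP isolated and detected by the Salomon method. Potency relative to α-MSH from parallel dose–response curves.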

## CC(=O)N[C@H]1CSSC[C@@H](C(N)=O)NC(=O)[C@H](Cc2c[nH]c3ccccc23)NC(=O)[C@H](CCCN=C(N)N)NC(=O)[C@H](Cc2ccccc2)NC(=O)[C@H](Cc2c[nH]cn2)NC(=O)[C@H](CCC(=O)O)NC1=O
Lithobates pipiens
  Relative potency: 0.06
Anolis carolinensis
  Relative potency: 0.003

## CSCC[C@H](NC(C)=O)C(=O)N[C@@H](CCC(=O)O)C(=O)N[C@@H](Cc1c[nH]cn1)C(=O)N[C@@H](Cc1ccccc1)C(=O)N[C@@H](CCCN=C(N)N)C(=O)N[C@@H](Cc1c[nH]c2ccccc12)C(=O)NCC(N)=O
Lithobates pipiens
  Relative potency: 0.0007
Mus musculus
  Relative potency: 0.03
Anolis carolinensis
  Relative potency: 0.03

## CC(=O)N[C@@H](CO)C(=O)N[C@@H](Cc1ccc(O)cc1)C(=O)N[C@@H](CO)C(=O)N[C@H]1CSSC[C@@H](C(=O)N[C@@H](CCCCN)C(=O)N2CCC[C@H]2C(=O)N[C@H](C(N)=O)C(C)C)NC(=O)[C@H](Cc2c[nH]c3ccccc23)NC(=O)[C@H](CCCN=C(N)N)NC(=O)[C@H](Cc2ccccc2)NC(=O)[C@H](Cc2c[nH]cn2)NC(=O)[C@H](CCC(=O)O)NC1=O (Ac-SYSCEHFRWCKPV-NH2; disulfide 4-10)
Lithobates pipiens
  Relative potency: 10
Anolis carolinensis
  Relative potency: 2

## CC(=O)N[C@H]1CSSC[C@@H](C(=O)N[C@@H](CCCCN)C(N)=O)NC(=O)[C@H](Cc2c[nH]c3ccccc23)NC(=O)[C@@H](CCCN=C(N)N)NC(=O)[C@H](Cc2ccccc2)NC(=O)[C@@H](Cc2c[nH]cn2)NC(=O)[C@H](CCC(=O)O)NC1=O
Mus musculus
  Relative potency: 0.16

## CC(=O)N[C@H]1CSSC[C@@H](C(=O)N[C@@H](CCCCN)C(=O)N2CCC[C@H]2C(N)=O)NC(=O)[C@H](Cc2c[nH]c3ccccc23)NC(=O)[C@H](CCCN=C(N)N)NC(=O)[C@@H](Cc2ccccc2)NC(=O)[C@H](Cc2c[nH]cn2)NC(=O)[C@H](CCC(=O)O)NC1=O
Lithobates pipiens
  Relative potency: 20
Anolis carolinensis
  Relative potency: 6

## CC(=O)N[C@H]1CSSC[C@@H](C(=O)N[C@@H](CCCCN)C(=O)N2CCC[C@@H]2C(N)=O)NC(=O)[C@H](Cc2c[nH]c3ccccc23)NC(=O)[C@@H](CCCN=C(N)N)NC(=O)[C@H](Cc2ccccc2)NC(=O)[C@@H](Cc2c[nH]cn2)NC(=O)[C@H](CCC(=O)O)NC1=O
Mus musculus
  Relative potency: 1.4

## CC(=O)N[C@H]1CSSC[C@@H](C(=O)N[C@@H](CCCCN)C(=O)N2CCC[C@H]2C(=O)N[C@H](C(N)=O)C(C)C)NC(=O)[C@H](Cc2c[nH]c3ccccc23)NC(=O)[C@H](CCCN=C(N)N)NC(=O)[C@H](Cc2ccccc2)NC(=O)[C@H](Cc2c[nH]cn2)NC(=O)[C@H](CCC(=O)O)NC1=O
Lithobates pipiens
  Relative potency: 30
Anolis carolinensis
  Relative potency: 0.6

## CC(=O)N[C@H]1CSSC[C@@H](C(N)=O)NC(=O)[C@H](Cc2c[nH]c3ccccc23)NC(=O)[C@@H](CCCN=C(N)N)NC(=O)[C@H](Cc2ccccc2)NC(=O)[C@@H](Cc2c[nH]cn2)NC(=O)[C@H](CCC(=O)O)NC1=O
Mus musculus
  Relative potency: 0.016

## CC(=O)N[C@H]1CSSC[C@@H](C(=O)N[C@@H](CCCCN)C(=O)N2CCC[C@@H]2C(=O)N[C@H](C(N)=O)C(C)C)NC(=O)[C@H](Cc2c[nH]c3ccccc23)NC(=O)[C@@H](CCCN=C(N)N)NC(=O)[C@H](Cc2ccccc2)NC(=O)[C@@H](Cc2c[nH]cn2)NC(=O)[C@H](CCC(=O)O)NC1=O
Mus musculus
  Relative potency: 1.1

## CC(=O)N[C@H]1CSSC[C@@H](C(=O)N[C@@H](CCCCN)C(N)=O)NC(=O)[C@H](Cc2c[nH]c3ccccc23)NC(=O)[C@H](CCCN=C(N)N)NC(=O)[C@H](Cc2ccccc2)NC(=O)[C@H](Cc2c[nH]cn2)NC(=O)[C@H](CCC(=O)O)NC1=O
Lithobates pipiens
  Relative potency: 0.16
Anolis carolinensis
  Relative potency: 0.07

## CC(=O)N[C@H]1CSSC[C@@H](C(=O)N[C@@H](CCCCN)C(=O)N2CCC[C@H]2C(N)=O)NC(=O)[C@H](Cc2c[nH]c3ccccc23)NC(=O)[C@H](CCCN=C(N)N)NC(=O)[C@H](Cc2ccccc2)NC(=O)[C@H](Cc2c[nH]cn2)NC(=O)[C@H](CCC(=O)O)NC1=O
Lithobates pipiens
  Relative potency: 10
Anolis carolinensis
  Relative potency: 1.5
